Measurements as given in ChEMBL document CHEMBL1125621, “Muscarinic receptor binding and activation of second messengers by substituted N-methyl-N-[4-(1-azacycloalkyl)-2-butynyl]acetamides” (1991).
Calls of active or inactive are those of the source.

Key:
A9 [1] = assay: Increase in phosphoinositide (PI) metabolism in A9L-m1 cells at 100 uM.; type: functional, Mus musculus
[2] = biological target: Muscarinic acetylcholine receptor M3 (Mus musculus) (UniProt Q9ERZ3); assay: Increase in phosphoinositide (PI) metabolism in A9L-cholinergic receptor, muscarinic 3 expressing cells was measured at 100 uMolar; type: functional; details: 100 uM
Sequence of Muscarinic acetylcholine receptor M3 (Mus musculus) (Q9ERZ3 whole entry): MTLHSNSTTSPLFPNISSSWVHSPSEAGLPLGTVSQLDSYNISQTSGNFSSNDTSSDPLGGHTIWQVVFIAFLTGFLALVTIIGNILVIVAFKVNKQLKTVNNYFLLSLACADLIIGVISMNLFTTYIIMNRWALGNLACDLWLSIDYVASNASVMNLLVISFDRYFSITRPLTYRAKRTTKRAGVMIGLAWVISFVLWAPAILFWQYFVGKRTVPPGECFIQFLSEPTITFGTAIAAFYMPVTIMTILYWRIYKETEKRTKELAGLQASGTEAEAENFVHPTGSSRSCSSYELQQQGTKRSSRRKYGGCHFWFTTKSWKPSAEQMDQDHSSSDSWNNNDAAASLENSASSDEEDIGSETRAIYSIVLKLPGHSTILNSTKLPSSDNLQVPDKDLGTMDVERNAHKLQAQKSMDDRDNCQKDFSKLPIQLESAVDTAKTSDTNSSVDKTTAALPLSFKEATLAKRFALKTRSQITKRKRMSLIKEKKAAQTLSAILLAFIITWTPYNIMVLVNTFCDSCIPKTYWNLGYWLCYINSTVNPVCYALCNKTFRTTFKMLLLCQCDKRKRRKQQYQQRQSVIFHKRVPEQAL
Outline: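 A9L fibroblasts transfected with m3 receptor, grown in DMEM with 10% newborn calf serum. Labeled overnight with [3H]myo-inositol, preincubated 5 min at 37 °C in 10 mM LiCl DMEM-Hepes. Compound at 100 μM final, 30 min at 37 °C. Labeled inositol phosphates extracted by ion exchange. Result expressed as percent of the oxotremorine-M response, duplicate determinations.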

[3] = biological target: T1, Muscarinic acetylcholine receptor (Rattus norvegicus) (UniProt P08482+P08483+P08485+P08911+P10980); assay: Evaluated for displacement of [3H]oxotremorine-M binding ([3H]OXO-M) at muscarinic acetylcholine receptor in rat forebrain membranes; type: cell membranes; set-up: concentration or dose not given beside the values; details: Membrane
Outline: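 Sprague-Dawley rat forebrain membranes. Incubated with 2.7 nM [3H]Oxo-M in 50 mM NaPO4, 2 mM MgCl2, pH 7.4, 20 min at 37 °C. Filtered on glass fiber presoaked in 0.05% polyethylenimine. Nonspecific binding defined with 1 μM atropine. Single concentration 1 μM, triplicate, averaged over two to five trials. Read-out is percent displacement of specific binding.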

[4] = biological target: T1, Muscarinic acetylcholine receptor (Rattus norvegicus); assay: Displacement of [3H]N-methylscopolamine ([3H]NMS) binding at muscarinic acetylcholine receptor in rat cerebral cortical membranes; type: cell membranes; set-up: concentration or dose not given beside the values; details: Membrane
Outline: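 Rat (Sprague-Dawley, either sex, 200 g) forebrain membranes, homogenized and washed in 50 mM sodium phosphate pH 7.4. 200-300 μg membrane incubated with 0.5 nM [3H]NMS plus compound (single concentration, 100 μM) in phosphate-buffered saline, 60 min at 37 °C. Filtered on glass fiber, scintillation counted. Nonspecific binding defined with 1 μM atropine. Triplicate. Reported as percent displacement.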

[5] = The percent inhibition of cyclic AMP(cAMP) formation in NG108-15 cells at 100 uM.; details: Mus musculus
[6] = The percent inhibition of cyclic AMP(cAMP) formation in NG108-15 cells expressed in m40AChR was measured; i=inactive (< 2%); details: Mus musculus
A9 [7] = assay: The increase in phosphoinositide (PI) metabolism in A9L-m1 cells was measured at 100 uM; i = inactive; type: functional, cell-based; details: Mus musculus
Outline: (§1)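 A9L fibroblasts transfected with m1 or m3 receptor, grown in DMEM with 10% newborn calf serum. Labeled overnight with [³H]myo-inositol, preincubated 5 min at 37 °C in 10 mM LiCl in DMEM-Hepes, then exposed to compound at 100 μM final for 30 min. Inositol phosphates extracted by ion exchange. Result expressed as percent of Oxo-M response; duplicate determinations.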

[8] = biological target: T1, Muscarinic acetylcholine receptor (Rattus norvegicus); assay: compound was evaluated for displacement of [3H]N-methylscopolamine ([3H]NMS) binding at muscarinic acetylcholine receptor in rat cerebral cortical membranes; i = inactive (< 1%); type: cell membranes; details: Membrane
Outline: (§2)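 Rat cerebral cortical membranes, 200-300 μg per tube, incubated with 0.5 nM [³H]NMS and test compound at a single concentration of 100 μM in phosphate-buffered saline, 60 min at 37 °C. Glass fiber filtration and scintillation counting. Nonspecific binding taken with 1 μM atropine and subtracted. Triplicates; result given as percent displacement of specific binding.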

[9] = biological target: T2, cyclic AMP phosphoprotein (Rattus norvegicus) (UniProt Q712U5); assay: The percent inhibition of cyclic AMP(cAMP) formation in NG108-15 cells expressed in m40AChR was measured; type: functional, cell-based; details: concentration not given here
T2 sequence (whole entry): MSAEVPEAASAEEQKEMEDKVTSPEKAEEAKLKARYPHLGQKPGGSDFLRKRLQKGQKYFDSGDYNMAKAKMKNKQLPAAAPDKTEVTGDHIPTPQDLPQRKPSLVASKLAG
Outline: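 NG108-15 cells expressing m4 receptors; compound at 100 μM. Cyclic AMP inhibition expressed as percent of Oxo-M (100%), average of two or three trials.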

A9 [10] = assay: The increase in phosphoinositide (PI) metabolism in A9L-m3 cells was measured at 100 uM; i = inactive; type: functional, cell-based; details: Mus musculus; outline: as §1
[11] = biological target: T1, Muscarinic acetylcholine receptor (Rattus norvegicus); assay: compound was evaluated for displacement of [3H]oxotremorine-M binding ([3H]OXO-M) at muscarinic acetylcholine receptor in rat forebrain membranes; i = inactive (< 1%); type: cell membranes; details: Membrane
Outline: (§3)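 Forebrain membranes from Sprague-Dawley rats, prepared in 50 mM sodium phosphate pH 7.4. Incubated with 2.7 nM [³H]Oxo-M and test compound at a single concentration of 1 μM in 50 mM NaPO₄, 2 mM MgCl₂, pH 7.4, 20 min at 37 °C. Filters presoaked in polyethylenimine; nonspecific binding with 1 μM atropine. Percent displacement, mean of two to five trials.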

[12] = biological target: T1, Muscarinic acetylcholine receptor (Rattus norvegicus); assay: Compound was evaluated for displacement of [3H]N-methylscopolamine ([3H]NMS) binding at muscarinic acetylcholine receptor in rat cerebral cortical membranes; type: cell membranes; details: Membrane; outline: as §2
[13] = biological target: T1, Muscarinic acetylcholine receptor (Rattus norvegicus); assay: Compound was evaluated for displacement of [3H]oxotremorine-M binding ([3H]OXO-M) at muscarinic acetylcholine receptor in rat forebrain membranes; type: cell membranes; details: Membrane; outline: as §3

Row | SMILES | PI turnover (A9 [1]) | PI turnover [2] | Displacement [3] [%] | Displacement [4] [%] | inhibition [5] [%] | inhibition [6] | also measured
1 | CCOC(=O)C1CCCN(CC#CCN(C)C(C)=O)C1.O=C(O)C(=O)O (centres undefined) | 6.6 | 12.9 | 31.2 | 39.8 | 23.6 |  | 
2 | CC(=O)N(C)CC#CCN1CCC(F)CC1 |  |  |  | 18.8 |  |  | 
3 | CC(=O)N(C)CC#CCN1CCC[C@H]1CO.O=C(O)C(=O)O | 5.1 | 4.7 | 25 | 33.1 |  | inactive | 
4 | CC(=O)N(C)CC#CCN1CCCCC1 |  | 5.6 | 68.9 | 83.4 |  | inactive | PI turnover (A9 [7]): inactive
5 | CC(=O)N(C)CC#CCN1CCC(OS(=O)(=O)c2ccc(C)cc2)C1.O=C(O)C(=O)O (centres undefined) | 23.1 | 23.1 | 64.8 | 51.6 | 83.6 |  | 
6 | CC(=O)N(C)CC#CCN1CCC(O)C1.O=C(O)C(=O)O (centres undefined) | 17.1 | 7.4 | 39.9 | 21.5 | 22.5 |  | 
7 | COC[C@@H]1CCCN1CC#CCN(C)C(C)=O.O=C(O)C(=O)O | 6.2 | 5.5 |  | 52 | 15.4 |  | 
8 | CC(=O)N(C)CC#CCN1CCC(C(=O)O)CC1 |  | 5.2 | 26.8 |  | 17.5 |  | PI turnover (A9 [7]): inactive; Displacement [8]: inactive
9 | CCOC(=O)C1CCCCN1CC#CCN(C)C(C)=O.O=C(O)C(=O)O (centres undefined) | 12.8 | 15.2 | 24.9 | 5.8 | 44.1 |  | 
10 | CC(=O)N(C)CC#CCN1CCC(OC(=O)c2ccccc2)C1.O=C(O)C(=O)O (centres undefined) | 1.4 | 4 | 39.1 | 57.4 |  | inactive | 
11 | CC(=O)N(C)CC#CCN1CCCC(CO)C1 (centres undefined) |  | 2.8 | 22.4 | 45 |  |  | PI turnover (A9 [7]): inactive
12 | CC(=O)N(C)CC#CCN1CCC[C@H]1CF.O=C(O)C(=O)O | 11.1 | 10.6 | 50.5 | 53.8 |  |  | inhibition [9]: 62.4%
13 | CC(=O)N(C)CC#CCN1CCC[C@@H]1CO.O=C(O)C(=O)O | 2.6 | 4.8 | 39.7 | 56.2 |  | inactive | 
14 | CC(=O)N(C)CC#CCN1CCC(OS(C)(=O)=O)C1.O=C(O)C(=O)O (centres undefined) | 10.4 | 17.2 | 25.2 | 20.2 | 38.5 |  | 
15 | CC(=O)N(C)CC#CCN1CCN(CCO)CC1 |  |  | 22.3 | 9.3 |  | inactive | PI turnover (A9 [7]): inactive; PI turnover (A9 [10]): inactive
16 | CC(=O)N(C)CC#CCN1CCC(O)CC1 |  | 2.6 | 9.2 | 3.8 |  |  | PI turnover (A9 [7]): inactive
17 | CC(=O)N(C)CC#CCN1CCN(C(C)=O)CC1.O=C(O)C(=O)O | 1 | 3.1 |  | 59.2 |  | inactive | Displacement [11]: inactive
18 | CC(=O)N(C)CC#CCN1CCCC(O)C1 (centres undefined) |  | 4.9 | 9.1 | 21.7 | 3.4 |  | PI turnover (A9 [7]): inactive
19 | CC(=O)N(C)CC#CCN1CCNCC1.O=C(O)C(=O)O | 18.2 | 12 | 33.8 | 51.2 | 16.8 |  | 
20 | CC(=O)N(C)CC#CCN1CCC(F)C1.O=C(O)C(=O)O (centres undefined) | 11.3 | 7.9 | 38.1 | 29 | 8.9 |  | 
21 | CC(=O)N(C)CC#CCN1CCC[C@@H]1CF.O=C(O)C(=O)O | 7.2 | 10.4 | 61.5 | 67.2 | 38.6 |  | 
22 | C[N+](C)(C)CCOC(N)=O |  | 86.1 |  |  |  |  | 
23 | CC(=O)N(C)CC#CCN1CCC1.O=C(O)C(=O)O | 61.3 | 59.8 | 94 | 38 | 95.7 |  | 
24 | CC(=O)N(C)CC#CCN1CCCC1 | 52.5 | 41.6 | 94.7 | 89.4 | 100 |  | 
25 | CC(=O)N(C)CC#CCN1CCC(CCO)CC1.O=C(O)C(=O)O | 3.3 |  | 11 | 16.3 |  | inactive | 
26 | CCOC(=O)C1CCN(CC#CCN(C)C(C)=O)CC1.O=C(O)C(=O)O | 3.3 | 8.8 | 32.1 | 47.5 |  | inactive | 
27 | CC(=O)OC[C@H]1CCCN1CC#CCN(C)C(C)=O |  | 2.6 |  |  |  | inactive | PI turnover (A9 [7]): inactive; Displacement [12]: 61.6%; Displacement [13]: 42.1%
28 | CC(=O)N(C)CC#CCN1CCCCC1CO.O=C(O)C(=O)O (centres undefined) | 7.3 | 12.5 | 20.4 | 31.2 |  | inactive | 
29 | CC(=O)N(C)CC#CCN1CCC(CO)CC1.O=C(O)C(=O)O | 8.8 | 16 | 14.7 | 10.2 | 4.8 |  | 
30 | O=C1CCCN1CC#CCN1CCCC1 |  | 35.6 |  |  |  |  | 
